Data set [1] can be described thus: Plasma pharmacokinetics of TAK‐020. Type of data set: in vivo, human (healthy subjects). The conditions noted are these: for half-life / Tmax: human, plasma. Put shortly:
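In the MRD part, healthy subjects took oral test compound q.d. (3.75–60 mg) or placebo, with sampling on days 1 and 9. Plasma levels were measured by validated HPLC-MS/MS (LLOQ 0.10 ng/mL). Noncompartmental parameters used actual sampling times, with geometric mean and %CV for Cmax and AUC. Accumulation ratios were based on Cmax and AUC24, plus the LS-mean ratio AUC24 (day 9):AUC∞ (day 1).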

Data set [2] deals with FcεRI‐mediated activation of basophils. Kind of data set: Basophil activation test. It is filed as in vivo, human.

Where only a bound is given, the exact number is not on record here.

For orientation: half-life means the time needed for the level to fall by half in the phase considered. A lower half-life goes with rapid decline. As usually defined, the Tmax is the time at which the peak concentration occurs.

Consider `C=CC(=O)N1CC[C@H](Oc2nc(-c3n[nH]c(=O)[nH]3)cc3ccccc23)C1` [TAK‐020], for which the “least‐squares means ratio of AUC24 (day 9):AUC∞ (day 1)” value in data set [1] (MRD) is “near unity”. In addition, in data set [1] (MRD 3.75 to 60 mg q.d.), the “accumulation ratio based on AUC24 (Rac(AUC24)), geometric mean” value was “near unity”. Also, the “accumulation ratio based on Cmax (Rac(Cmax)), geometric mean” value in data set [1] (MRD 3.75 to 60 mg q.d.) is recorded as “near unity”. Besides, the “steady‐state systemic exposure (mean dose‐normalized Cmax and AUC24) vs dose” value in data set [1] (MRD, days 1 and 9) is recorded as “dose‐proportional manner up to 60 mg”. In addition, the half-life in data set [1] (oral, 3.75 mg, mean t1/2z, MRD, 3.75‐mg dose, day 1) is 2.59 h; in data set [1] (oral, 3.75 mg, mean t1/2z, MRD, 3.75‐mg dose, day 9 after q.d. dosing) it was 2.15 h; in data set [1] (oral, 60 mg, mean t1/2z, MRD, 60‐mg dose, day 1), 6.3 h; in data set [1] (oral, 60 mg, mean t1/2z, MRD, 60‐mg dose, day 9 after q.d. dosing) it was 5.46 h; in data set [1] (oral, half‐life, doses ≥ 2.5 mg (abstract)), 3 to 9 h; in data set [1] (oral, mean half‐life in plasma, q.d. dosing) it was 2 to 6 h. In addition, the Tmax in data set [1] (oral, median Tmax, MRD 3.75 to 60 mg, after a single dose on day 1) fell in the range of 0.5 to 0.75 h; in data set [1] (oral, median Tmax, MRD 3.75 to 60 mg, day 9 after q.d. dosing) it was 0.75 to 1 h; in data set [1] (po, median time to maximum plasma concentration (Tmax), single and multiple doses (abstract)) it was 0.75 to 1 h. Besides, in data set [2] (MRD, day 9 after q.d. administration, doses ≥3.75 mg (3.75 to 60 mg)), the “reduction from baseline in the %CD63‐positive basophils” value is listed as over 80%. Moreover, the “reduction in the %CD63‐positive basophils sustained throughout the entire dosing interval (predose to 24 hours postdose)” value in data set [2] (MRD, ≥ 45‐mg doses, after multiple dosing for 9 days) was at least 80%. Further, the “reduction in the %CD63‐positive basophils” value in data set [2] (SRD, 0.1‐mg and 0.5‐mg dose groups) is listed as “essentially no reduction”. Also, the “time to return to baseline basophil activity postdose” value in data set [2] (SRD, single doses ≥ 4.4 mg) was in the range of 36 to 72 h. Moreover, in data set [2] (SRD, single doses ≥ 4.4 mg (4.4–105 mg)), the “reduction from baseline of FcεRI‐mediated activation of basophils (%CD63‐positive basophils)” value is over 80%.
